Rows were chosen to be rich in hits. Some 4.6% of all compounds tested hit in one or more screens of this group.
TAAR1 ag = agonists of human TAAR1; CHO RD-HGA16 TAAR1, Fluo-8 calcium fluorescence; vehicle wells 0%, saturating PEA agonist 100%; activation, % at 3 µM; hit rate 0.99% among 360,000; Q96RJ0;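 active means activation above the mean activation of all test compounds in the run plus 3 SD, cut at about 38% in these data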
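Assay system – CHO-derived RD-HGA16 cells with stable Gα16 and human TAAR1 · Compound dosing – one-point dosing at 3 µM (nominal) · Incubation – 17-24 h seeding, 75 min 37 °C dye, 30 min RT · Measured by – kinetic Fluo-8 calcium fluorescence · Control set – DMSO vehicle as 0%, PEA at EC100 as 100% · Repeats – single well for each compound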
OX1R antag-1 = blocks the human orexin 1 receptor; OX1R-expressing cells, FRET antagonist read-out; O43613; AID 485270; hit rate 1.8% among 330,000; inhibition, % at 6.6 µM; in the data active means inhibition mostly above about 38%, no sharp cut-off; inactive means mostly below about 40%
Target sequence (O43613 whole entry, looked up): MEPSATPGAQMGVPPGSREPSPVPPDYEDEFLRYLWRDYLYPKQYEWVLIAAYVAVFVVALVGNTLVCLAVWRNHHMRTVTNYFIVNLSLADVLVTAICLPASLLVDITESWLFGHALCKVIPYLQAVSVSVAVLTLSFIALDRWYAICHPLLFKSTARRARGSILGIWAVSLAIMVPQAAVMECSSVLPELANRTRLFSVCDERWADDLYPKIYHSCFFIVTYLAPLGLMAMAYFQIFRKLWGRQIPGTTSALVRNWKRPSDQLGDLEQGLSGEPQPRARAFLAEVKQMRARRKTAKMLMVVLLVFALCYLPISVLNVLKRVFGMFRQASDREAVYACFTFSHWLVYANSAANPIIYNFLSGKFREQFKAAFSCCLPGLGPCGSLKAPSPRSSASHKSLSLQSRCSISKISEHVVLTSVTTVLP
TAAR1 antagonist = human TAAR1 antagonism. Q96RJ0. CHO RD-HGA16 TAAR1, Fluo-8 calcium fluorescence, antagonist. inhibition, % at 3 µM. hit rate 1.5% among 360,000. AID 624466;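 active means inhibition above a per-plate cutoff, the mean inhibition of test compounds on that plate plus 3 SD, cut at about 49% in these data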
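Assay system: CHO-derived RD-HGA16 cells stably expressing human TAAR1 plus Gα16. Timing: 140 s kinetic read after compound, 140 s after agonist. Technique: kinetic Fluo-8 calcium fluorescence measurement. Measure: % inhibition of agonist calcium response.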
CHO parental Ca = signal in parental CHO cells, OX1R antagonist counter-screen | parental CHO-K1, ATP-induced calcium, Fluo-8 fluorescence | inhibition, % at 5.6 µM | hit rate 0.63% among 330,000;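 active means inhibition above that plate's mean sample inhibition plus 3 SD, cut at about 26% in these data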
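Test system: parental CHO cells; detection: calcium-sensitive Fluo-8 fluorescence; evaluation: percent inhibition of calcium signal; also added: ATP as calcium-mobilizing challenge; repeats: one well per compound; control set: ATP-challenged DMSO wells low, unchallenged DMSO wells high; compound: single nominal dose of 5.6 µM per compound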
GPR7 antagonist = blocks human GPR7 receptor signaling. hit rate 1.1% among 290,000. AID 1861. GPR7-expressing cells, fluorescence antagonist assay. inhibition, % at 4.4 µM; in the data active means inhibition above about 16%, passing the limit was not always enough;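 further: cells stimulated with the agonist NPW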
Target sequence (P48145 whole entry, looked up): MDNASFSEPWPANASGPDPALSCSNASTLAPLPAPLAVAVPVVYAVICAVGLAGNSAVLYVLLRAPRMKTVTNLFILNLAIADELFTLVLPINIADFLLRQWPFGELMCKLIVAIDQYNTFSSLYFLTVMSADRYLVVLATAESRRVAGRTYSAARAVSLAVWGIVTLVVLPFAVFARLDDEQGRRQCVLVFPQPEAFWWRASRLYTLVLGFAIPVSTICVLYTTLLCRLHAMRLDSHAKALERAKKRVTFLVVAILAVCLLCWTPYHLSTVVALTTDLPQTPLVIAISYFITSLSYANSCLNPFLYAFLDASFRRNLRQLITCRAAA
OX1R antag-2 = human HCRTR1 antagonism | CHO/OX1R cells, Fluo-8 calcium fluorescence, orexin A | inhibition, % at 5 µM | hit rate 0.43% among 330,000 | AID 434989;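 active means inhibition above its plate's threshold, mean inhibition of all tested compounds on the plate plus 3 SD, cut at about 37% in these data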
GPR7 antag cf = confirmation of human GPR7 antagonists; hit rate 52% among 2,400; inhibition, % at 4.4 µM; GPR7-expressing cells, calcium fluorescence antagonist mode; shares compounds with GPR7 antagonist; AID 1952; in the data active means inhibition above about 24%;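 further: stimulated with the GPR7 agonist NPW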
MCHR1 antag = antagonizes human MCHR1, a GPR7 antagonist counter-screen; hit rate 62% among 2,400; MCHR1-expressing cells, fluorescence antagonist assay; AID 2148; inhibition, % at 4.4 µM; shares compounds with GPR7 antagonist; in the data active means inhibition above about 22%
Each line names hits and unclear results; the compound was inactive in the other large screens (follow-up assays come after a bar, where shown).

CCC(c1nnnn1Cc1ccco1)N1CCN(c2cc(Cl)ccc2C)CC1 (centres undefined)	GPR7 antagonist 23 | GPR7 antag cf 30 | MCHR1 antag 52
CC1CCC(C(C)C)C(OC(=O)COC(=O)c2cccn2C)C1 (centres undefined)	none
Cc1ccccc1Nc1nc(N)nc(CCl)n1	none
Cc1ccccc1OCC(O)CNC1CCC(NCC(O)COc2ccccc2C)CC1 (centres undefined)	GPR7 antagonist 77 | GPR7 antag cf 83 | MCHR1 antag 80
O=C(O)c1cccc(Nc2nc(-c3ccccc3)nc3ccccc23)c1	none
CCN(CC)S(=O)(=O)c1ccc(NC(=O)COc2nc3ccccc3nc2N2CCOCC2)cc1	GPR7 antagonist 23.8 | GPR7 antag cf inactive | MCHR1 antag inactive
CS(=O)(=O)N1CCc2cc(C(=O)N3CCN(c4cccc(Cl)c4)CC3)ccc21	none
CCOC(=O)c1c(N)sc2c(OCC)c(Br)ccc12	GPR7 antagonist 24 | GPR7 antag cf 29 | MCHR1 antag 28
C=C1CCc2c([nH]c3ccc(OCC(C)C)cc23)C1=O	GPR7 antagonist 57 (no result: OX1R antag-1, CHO parental Ca, OX1R antag-2) | GPR7 antag cf 91 | MCHR1 antag 97
CC(C)(C)NC(=O)C(c1cc2ccccc2o1)n1c(=O)c(-c2ccccc2)nc2ccccc21 (centres undefined)	none (no result: OX1R antag-1, CHO parental Ca, GPR7 antagonist, OX1R antag-2)
Fc1cc(Br)ccc1COc1ccc(-c2nnco2)cc1	none
O=C(O)c1cccc(NC2=C(Cl)C(=O)c3ccccc3C2=O)c1	none (no result: OX1R antag-1, CHO parental Ca, OX1R antag-2)
OC(c1ccc(-c2ccccc2)cc1)c1ncc(-c2ccccc2)[nH]1 (centres undefined)	none (no result: OX1R antag-1, CHO parental Ca, GPR7 antagonist, OX1R antag-2)
Nc1ncnc2c1ncn2[C@@H]1O[C@H](C(=O)N[C@@H](CCc2ccccc2)C(=O)N2CCN(CC(=O)N3CCCC3)CC2)[C@@H](O)[C@H]1O	none (no result: OX1R antag-1, CHO parental Ca, GPR7 antagonist, OX1R antag-2)
O=C1CCC([N+](=O)[O-])C(c2ccccc2C(F)(F)F)N1 (centres undefined)	none
O=C(NCc1ccc(F)cc1)C(=O)NCC1CCCN1S(=O)(=O)c1ccccc1 (centres undefined)	none (no result: GPR7 antagonist)
O=C(CNC(=O)c1ccccc1Br)N/N=C/c1cccs1	none
COc1ccc(/C=C2\SC(N)=NC2=O)cc1	none (no result: OX1R antag-1, CHO parental Ca, OX1R antag-2)
Cc1nn(Cc2ccc(F)cc2)c(C)c1NC(=O)c1cnn2c1NC(c1ccccc1)CC2C(F)(F)F (centres undefined)	GPR7 antagonist 23 (no result: TAAR1 ag, TAAR1 antagonist) | GPR7 antag cf inactive | MCHR1 antag inactive
Nc1nonc1C(=O)NCCNCc1ccccc1OCc1ccccc1F	GPR7 antagonist 29.0 | GPR7 antag cf 36.4 | MCHR1 antag 32.9
CC(=O)Nc1ccc(NC(=O)c2nc(S(=O)(=O)Cc3ccccc3)ncc2Cl)cc1	none
CCN(CC)S(=O)(=O)c1ccc(O)c(C(=O)OCC(=O)NC23CC4CC(CC(C4)C2)C3)c1	none (no result: GPR7 antagonist)
CCN1CCN(C2=CC3=CC(=C(C#N)C#N)CCC3CC2)CC1 (centres undefined)	GPR7 antagonist 60 (no result: TAAR1 ag, OX1R antag-1, TAAR1 antagonist, CHO parental Ca, OX1R antag-2) | GPR7 antag cf 68 | MCHR1 antag 91
COc1ccc(S(=O)(=O)N2CCC(C(=O)NCCc3ccc4c(c3)OCO4)CC2)cc1	GPR7 antagonist 28 | GPR7 antag cf inactive | MCHR1 antag inactive
CC(CC(=O)N1CCN(c2cccc(Cl)c2)CC1)S(=O)(=O)c1ccc2c(c1)NC(=O)CO2 (centres undefined)	OX1R antag-1 60, TAAR1 antagonist 79, CHO parental Ca 78, GPR7 antagonist 28, OX1R antag-2 57 | GPR7 antag cf 37 | MCHR1 antag 77
CN(CC(=O)NCC(=O)Nc1ccc(F)cc1)CC(=O)Nc1ccc(Cl)c(C(F)(F)F)c1	none (no result: OX1R antag-1, CHO parental Ca, GPR7 antagonist, OX1R antag-2)
O=C(CCC(=O)Nc1ccc(Br)cc1)N/N=C/c1ccccc1F	none
Cc1ccc(CC(=O)N2CCN(c3ccc([N+](=O)[O-])cc3)CC2)cc1	GPR7 antagonist 39 | GPR7 antag cf 43 | MCHR1 antag 41
CCCCC(OC(=O)CN1C(=O)COc2ccccc21)C(=O)NC1CCCCC1 (centres undefined)	GPR7 antagonist 30.8 | GPR7 antag cf 38.4 | MCHR1 antag 24.1
CCNC(=S)N1CCN(c2ccc([N+](=O)[O-])cc2)CC1	GPR7 antagonist 27 | GPR7 antag cf inactive | MCHR1 antag inactive
O=C(CN1C(=O)C2C3CC(C(Br)C3Br)C2C1=O)N1CCN(Cc2ccccc2)CC1 (centres undefined)	GPR7 antagonist 29 | GPR7 antag cf 41 | MCHR1 antag inactive
Cc1ccc(S(=O)(=O)N/N=C2/CCCCC2C2CCCCC2)cc1[N+](=O)[O-] (centres undefined)	none
CN1CCN(c2oc(COc3ccc(-c4ccccc4)cc3)nc2C#N)CC1	GPR7 antagonist 27 | GPR7 antag cf inactive | MCHR1 antag 41
CC(C)(C)c1ccc(C(=O)N2CCC(C(=O)c3ccccc3)CC2)cc1	GPR7 antagonist 41 | GPR7 antag cf 39 | MCHR1 antag 38
CC(Sc1nnc(-c2cccs2)n1Cc1ccccc1)C(=O)NCc1ccc2c(c1)OCO2 (centres undefined)	GPR7 antagonist 26 | GPR7 antag cf inactive | MCHR1 antag inactive
O=C(Cc1ccc([N+](=O)[O-])cc1)N1CCN=C1SCc1ccccc1	none
Cc1csc(=O)n1CCC(=O)OCC(=O)NNC(=O)c1ccc(Cl)cc1	none (no result: OX1R antag-1, CHO parental Ca, GPR7 antagonist, OX1R antag-2)
CCCCNC(=O)C1(C)CCN1C(=O)Cc1cccc2ccccc12 (centres undefined)	none (no result: OX1R antag-1, CHO parental Ca, GPR7 antagonist, OX1R antag-2)
CCCCS(=O)(=O)NCC1CCN(C(=O)C(=O)c2cc3ccccc3o2)CC1	none (no result: OX1R antag-1, CHO parental Ca, GPR7 antagonist, OX1R antag-2)
CC1CN/C(=C\C(=O)c2ccccc2)C(=O)N1 (centres undefined)	GPR7 antagonist 29.9 | GPR7 antag cf inactive | MCHR1 antag inactive
O=C(Nc1ccc(OC(F)(F)F)cc1)Nc1cccnc1	GPR7 antagonist 22 | GPR7 antag cf inactive | MCHR1 antag 30
COc1ccc(CCNC(=O)c2ccc3c(c2)OCCO3)cc1	GPR7 antagonist 28 | GPR7 antag cf inactive | MCHR1 antag inactive
OC(CNC1Cc2ccccc2C1)COc1ccc(F)cc1 (centres undefined)	GPR7 antagonist 22 | GPR7 antag cf inactive | MCHR1 antag inactive
Cc1ccccc1C(=O)c1cccn1CC(=O)NCCCN1CCCCC1	none
Cc1cccc(C(=O)N(CCc2ccccc2)Cc2ccccc2)c1[N+](=O)[O-]	GPR7 antagonist 24 | GPR7 antag cf 24 | MCHR1 antag 67
COc1ccccc1CNC(=O)c1csc(Cc2ccc(Cl)cc2)n1	TAAR1 antagonist 50.2, GPR7 antagonist 29.3 | GPR7 antag cf inactive | MCHR1 antag 44.7
COc1ccc(S(=O)(=O)N2CCC(C(=O)NCc3ccco3)CC2)cc1	GPR7 antagonist 80 | GPR7 antag cf 24 | MCHR1 antag inactive
Cc1ccccc1NC(=O)CSCc1nc(N)nc(Nc2ccccc2C)n1	GPR7 antagonist 21 | GPR7 antag cf inactive | MCHR1 antag inactive

Source: PubChem (The Scripps Research Institute Molecular Screening Center)
